Assay outcomes deposited in PubChem BioAssay by several laboratories.
An excerpt weighted towards active compounds, which were near 5.8% of everything screened.
HIV Rev-RRE inh: HIV Rev-RRE protein-RNA interaction inhibition. P05866. hit rate 0.79% among 97,000. Rev peptide-RRE RNA binding, FRET. inhibition, % at 8 µM;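 active = inhibition above the screen-wide mean plus 3 SD, cut at about 35% in these data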;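 also: 0% = median DMSO wells and 100% = median Neomycin B control wells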
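Material: labelled RRE RNA duplex and labelled Rev peptide / Buffer or medium: HEPES pH 7.5 salt buffer with EDTA / Compound dosing: single point, 8 µM final nominal compound concentration / Benchmarks: DMSO low control, neomycin B high control / Timing: 5 min preincubation and 15 min binding, 25 °C / Technique: FRET fluorescence readout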
PLK1 PBD inh: inhibitors of human Plk1 polo box domain binding; P53350; AID 693; Plk1 PBD phosphopeptide binding, fluorescence polarization; inhibition, %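 (tested at about 20 µM)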; hit rate 0.13% among 97,000; in the data active = inhibition above about 34%, passing the limit was not always enough
Cav32 inh: human Cav3.2 channel inhibition, primary screen | hit rate 4% among 100,000 | O95180 | B-score at 10 µM | Cav3.2-expressing cells, Fluo-4 calcium fluorescence FDSS; active compounds read low;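 active = single-dose well whose peak fluorescence ratio is a statistical outlier from its plate by either plate-standardised score or position-corrected B-score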
PLK1 kinase inh: PLK1 (human) kinase inhibition; P53350; recombinant PLK1 kinase, TR-FRET peptide phosphorylation; inhibition, % at 10 µM; hit rate 0.53% among 97,000; AID 619;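 active = inhibition of 50% or more in the single-concentration screen; inactive = inhibition below 50%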;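 also: 0% = DMSO max control and 100% = H-89 dihydrochloride min control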
FAK blocker: blocks human focal adhesion kinase activity; hit rate 0.84% among 97,000; inhibition, %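 (tested at 7 µM)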; AID 727; biochemical FAK kinase activity assay; Q05397;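 also: 0% = DMSO and 100% = reference compound high control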
Pyk2 oligo antag: antagonists of human Pyk2 oligomerization. Q293 cells, Pyk2 FERM NanoBiT luminescence; active compounds read low. z-score (the deposit names both 25 µM and 10 µM). hit rate 0.83% among 99,000. AID 1347419;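 active = Z-score of -3 or lower, scaled per plate to the spread of control and sample wells; inactive = z-score above -3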;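 also: negative z-score means lost luminescence so less FERM oligomerization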
FAK inh conf: confirmation of human focal adhesion kinase (FAK) inhibitors. hit rate 28% among 750. shares compounds with FAK blocker. inhibition, % at 7 µM. FAK kinase biochemical inhibition assay
* hit, by the source's call; · = no result given; [ ] = another dose, or the depositor's remark. Rule as the data show it, unless noted: active = inhibition above about 19%; inactive = the rest.

SMILES | HIV Rev-RRE inh | PLK1 PBD inh | Cav32 inh | PLK1 kinase inh | FAK blocker | Pyk2 oligo antag | FAK inh conf
c1ccc2c(c1)nc(N1CCOCC1)c1c3ccccc3[nH]c21 | 1 | -17 | -0.44 | -19 | 31* | -1.8 | 14
O=C(N/N=C/c1cccs1)c1cc(-c2ccc3ccccc3c2)n[nH]1 | 14 | 34 | -0.03 | -8 | 20* | -0.72 | 2
O=C(Cn1c(=O)oc2cc(S(=O)(=O)N3CCCCCC3)ccc21)NC1CCCCCCC1 | 11 | 23 | 0.15 | 12 | 22* | · | 6
CCOC(=O)c1c(N)sc2c(O)c(Br)ccc12 | 6 | -11 | 1.4 | 9 | 19* | -0.03 | 1
Cc1c(Cl)ccc2c1NC(=O)[C@]21N[C@@H](Cc2ccccc2)[C@H]2C(=O)N(c3ccc(F)cc3)C(=O)[C@H]21 | 11 | -7 | -0.069 | -5 | 1 | -0.24 | ·
CC(=O)C1=C(O)C(=O)N(Cc2cccnc2)C1c1ccc(Cl)cc1Cl (stereo unspecified) | 8 | -19 | 0.067 | -5 | 0 | 0.36 | ·
Cn1c(C(=O)N2CCN(C(=O)c3ccco3)CC2)cc2c(=O)n(C)c3ccccc3c21 | 8 | 7 | 1.2 | -17 | 19* | · | 4
Cn1c(SCc2ccon2)nc2ccccc2c1=O | 5 | 12 | -1.3 | -3 | 23* | -0.62 | 6
COc1ccccc1NC(=O)Cn1nnc(-c2ccccc2NC(=O)c2cccs2)n1 | 4 | -10 | 0.11 | -3 | 21* | -1.2 | 13
CC(=O)N1CCC(Nc2ccc(C)cc2)CC1 | 6 | 21 | -0.81 | -1 | 3 | · | ·
CC(=O)CSc1nc(C(F)(F)F)cc(=O)n1-c1ccccc1 | 2 | -1 | 0.59 | -12 | 56* | 0.49 | -2
COc1ccc(NC(=O)Cn2c(=O)n(CC(=O)NCc3ccco3)c(=O)c3ccccc32)cc1OC | 2 | -13 | 0.073 | -13 | -2 | -1.3 | ·
O=C(c1ccc(S(=O)(=O)Nc2ccc(F)cc2)cc1)N1CCN(C(=O)c2ccco2)CC1 | 3 | -27 | -0.21 | -24 | 27* | 0.5 | -1
CCc1ccc(OCc2nnc(SCCN3CCOCC3)n2C)cc1 | 0 | -1 | 1.1 | -1 | 3 | 1.5 | ·
Nc1nnc2c(n1)CCCC2 | 3 | 1 | -0.24 | -6 | 21* | -0.25 | 2
Cc1ccc2[nH]c3c(NCc4ccco4)ncnc3c2c1 | 15 | -25 | -0.039 | -6 | 34* | 0.02 | 21*
C=CCn1c(=NC(=O)CN2C(=O)CCC2=O)sc2cccc(OC)c21 | -2 | -16 | 0.77 | -11 | -2 | · | ·
Cc1ccsc1C=Nc1ccc(O)cc1 | 3 | 12 | 0.55 | -6 | 50* | -1.7 | 1
Cc1cc(OCC(=O)Nc2ccc(N3CCCC3)cc2)cc(C)c1Cl | 10 | 5 | · | -8 | 33* | -1.1 | 17
CC1CC(C)CN(C2CCN(Cc3cccnc3)CC2)C1 (stereo unspecified) | 9 | 1 | 0.47 | -10 | -2 | 0.19 | ·
COc1ccccc1C(=O)NCC1CCN(c2ccc(S(=O)(=O)N3CCOCC3)cc2)CC1 | 10 | -2 | 0.098 | -6 | 0 | -0.05 | ·
O=C(Nc1cccc(-c2nc3ccccc3[nH]2)c1)c1cccc(NC(=O)c2ccco2)c1 | -1 | -5 | -0.9 | -18 | 71* | -2.5 | 62*
COc1ccc2nc3oc(C(=O)NCc4cccs4)cc3cc2c1 | -10 | 49 | 1.2 | -21 | 32* | -0.01 | 10
Cc1cc(C)c(NC(=O)CSc2nnc(SCC(=O)Nc3c(C)cc(C)cc3C)n2N)c(C)c1 | 6 | -32 | 0.31 | -9 | -2 | -0.01 | ·
CCOC(=O)Cc1csc(NC(=O)c2ccc3c(c2)OCO3)n1 | -1 | -8 | -0.63 | -9 | -5 | 0.44 | ·
SMILES | HIV Rev-RRE inh | PLK1 PBD inh | Cav32 inh | PLK1 kinase inh | FAK blocker | Pyk2 oligo antag | FAK inh conf
CC(C)c1cc(C(N)=O)c(NC(=O)C2CCC2)s1 | 1 | 0 | 0.27 | -5 | 24* | -1.4 | 11
c1ccc(-c2csc(-n3cnnn3)n2)cc1 | 5 | -10 | 0.3 | -11 | 0 | 0.22 | ·
O=C(O)c1cn[nH]c1-n1cnnn1 | 3 | -3 | 0.21 | -9 | 0 | 1.1 | ·
Cc1ccc(-c2nc3cc(NC(=O)C(C)C)ccc3o2)cc1 | 9 | 1 | 0.0093 | -5 | 3 | -0.71 | ·
Fc1ccc2c(c1)C(c1ccncc1)=NNC(c1cccnc1)=N2 | 1 | -13 | -0.057 | -12 | -6 | 0.74 | ·
CC1=C([N+](=O)[O-])C(c2ccccc2)C2=C(N1)c1ccccc1C2=O (stereo unspecified) | 5 | -12 | -3.8* | -9 | 25* | -1.4 | 15
CCOC(=O)C1=C(C)NC2=C(C(=O)CCC2)C1c1cn(Cc2ccc(Cl)cc2Cl)nc1-c1ccccc1 (stereo unspecified) | 1 | -27 | · | -5 | 6 | -2.3 | ·
CSc1nc(N(C)CCO)c2sc3nc(-c4ccco4)c4c(c3c2n1)CCC4 | -13 | -17 | -0.68 | 13 | 36* | 0.6 | -1
CC(C)CCNC(=O)c1cc(-c2ccco2)nc2ccccc12 | 5 | -35 | 0.55 | -2 | 1 | 0.43 | ·
Cc1csc(NC(C)c2nc3cc(Cl)c(N4CCCCC4)cc3n2CCOCCO)n1 (stereo unspecified) | · | · | 0.22 | · | · | · | ·
Cc1ccc(Cl)cc1NC1=C/C(=N\S(=O)(=O)c2cccs2)c2ccccc2C1=O | 5 | -17 | · | -2 | 32* | -4.4* | 23*
CCOc1ccc(S(=O)(=O)N(CC(=O)N/N=C/c2ccc(-c3ccc([N+](=O)[O-])cc3)o2)c2ccccc2)cc1 | 26 | 1 | -1.3 | -25 | 45* | -0.47 | 21*
O=c1oc2c3c4c(cc2s1)CCCN4CCC3 | 27 | 14 | -1.7 | 21 | 20* | 0.2 | 6
Cc1ccc(SCc2ccc(C(=O)NCc3ccncc3)cc2)cc1 | 9 | 12 | -0.19 | -3 | 43* | -0.25 | 3
CN(C)S(=O)(=O)c1ccc(C(=O)NCc2cccs2)cc1 | 7 | -33 | 0.85 | -4 | -5 | 1.6 | ·
O=C(c1ccco1)N(CCC(c1ccccc1)c1ccco1)Cc1ccco1 (stereo unspecified) | 8 | -11 | -12* | -16 | 20* | -0.3 | 4
O=C(N/N=C/c1cccc(F)c1)c1cc(-c2ccco2)nc2ccccc12 | -144 | 18 | 0.72 | -5 | 68* | 1.1 | 36*
CCN(CC)S(=O)(=O)c1ccc2c(c1)nc(CCC(=O)Nc1cccc(C(F)(F)F)c1)n2CC | 7 | -11 | 0.22 | -16 | 1 | -0.57 | ·
CCCn1c(=S)[nH]c2cc(C(=O)NCC3CCCO3)ccc2c1=O (stereo unspecified) | · | · | 0.51 | · | · | · | ·
Cc1ccc(NC(=O)Cn2cncc2-c2ccc([N+](=O)[O-])cc2)cc1C | 2 | 5 | · | -1 | 24* | -0.33 | 9
CCOC(=O)CSc1nnc(CNc2ccc(Cl)cc2)n1-c1ccccc1 | · | · | -1.8 | · | · | -0.48 | ·
